This is a sample that favours compounds with a hit; in the whole collection about 2.7% have one here.
CaV13 FRET inh – Primary screen for inhibitors of IQ motif and Ca2+-dependent inactivation inhibitor domain binding in CACNA1D, Förster resonance energy transfer in living cells, … | HEK cells, CFP/YFP FRET ICDI-IQ, plate reader, 10 min; percent FRET-ratio fall versus neutral wells | inhibition, % at 12.3 µM | 340,000 compounds, 0.098% hits | AID 743397;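 active = mean replicate inhibition of at least 30% and at least 1% of replicates passing that level; inconclusive = only one of the two criteria is met; inactive = neither criterion is met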;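 also: 0% = median of the neutral control wells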
AF4-AF9 inh – blocks AF4 peptide binding to human AF9. inhibition, % at 10 µM. AlphaScreen, biotin-AF4 peptide binding to FLAG-AF9. 350,000 compounds, 0.47% hits. AID 651704. P42568;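 active = every replicate reaching a set inhibition limit, whatever the replicate mean, cut at about 25% in these data; inconclusive = mean inhibition reaches that limit but some replicates miss it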;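 also: 0% = plate neutral control median and 100% = total signal loss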
S100A4 inh HTS – inhibitors of human S100A4 binding to myosin IIA peptide; P26447; S100A4/TAMRA-MyoIIA peptide fluorescence polarization; inhibition, % at 10.7 µM; 360,000 compounds, 0.14% hits;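 active = mean inhibition of at least 70% across replicates, with every replicate also reaching that level; inconclusive = mean inhibition reaches 70% but some replicates fall short; inactive = mean inhibition below 70%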
Target sequence (P26447 whole entry, looked up): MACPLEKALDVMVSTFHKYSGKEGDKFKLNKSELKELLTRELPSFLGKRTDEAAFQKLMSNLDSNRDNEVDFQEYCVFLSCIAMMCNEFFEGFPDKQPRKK
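Assay system: human S100A4 monomer with TAMRA-labelled myosin IIA peptide / Buffer or medium: Calcium-containing HEPES buffer, pH 7.2 / Reagent: TAMRA-labelled myosin IIA heavy-chain peptide probe, 5 nM / Compound: one dose per compound / Timing: polarization read 5 min after assay mix addition, stable 5–60 min / Benchmarks: neutral control DMSO, positive control TFP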
SIRT5 block – blocks human SIRT5 desuccinylation of peptide; Q9NXA8; Purified SirT5, succinyl-peptide AMC, trypsin-coupled fluorescence; inhibition, % at 15 µM; 330,000 compounds, 1.1% hits; AID 652115; in the data active = inhibition above about 15%; inconclusive = no clear call, values can overlap the other calls
Target sequence (Q9NXA8 whole entry, looked up): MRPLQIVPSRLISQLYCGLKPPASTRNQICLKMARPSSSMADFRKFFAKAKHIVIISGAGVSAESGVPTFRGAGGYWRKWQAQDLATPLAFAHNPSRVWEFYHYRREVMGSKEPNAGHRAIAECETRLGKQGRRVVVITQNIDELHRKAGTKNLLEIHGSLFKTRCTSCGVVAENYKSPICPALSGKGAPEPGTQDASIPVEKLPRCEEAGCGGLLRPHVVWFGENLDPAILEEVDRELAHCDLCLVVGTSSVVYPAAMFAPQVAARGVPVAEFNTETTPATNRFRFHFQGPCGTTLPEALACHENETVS
DENV2 CPE – DENV2-induced cell death inhibition; DENV2-infected cells, cytopathic effect rescue, plate reader; CPE inhibition, % at 9.99 µM; 350,000 compounds, 1.7% hits; in the data active = CPE inhibition above about 20%, passing the limit was not always enough; inconclusive = no clear call, values can overlap the other calls; tested in BHK-21 cells;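 also: 0% = median of neutral control wells and 100% = median of positive control wells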
The depositor's hits bear a star; ? = inconclusive; . = no result shown; ! = not active in a repeat.

SMILES | CaV13 FRET inh | AF4-AF9 inh | S100A4 inh HTS | SIRT5 block | DENV2 CPE
C[C@H]1CN([C@@H](C)CO)C(=O)Cc2cc(NC(=O)CCN3CCOCC3)ccc2O[C@@H]1CN(C)Cc1ccc2c(c1)OCO2 | . | 2 | -2 | . | -2
Cc1ccc(S(=O)(=O)N(C)C[C@H]2Oc3cc(C#Cc4ccncc4)ccc3S(=O)(=O)N([C@H](C)CO)C[C@H]2C)cc1 | . | -3 | -25 | 15 | -2
C[C@@H]1CCCCO[C@@H](CN(C)C(=O)Nc2ccc(F)cc2)[C@@H](C)CN([C@H](C)CO)C(=O)c2cc(NC(=O)Nc3ccc4c(c3)OCO4)ccc2O1 | -5 | -2 | -37 | 0 | -1
Cc1c(C(=O)OCCOc2ccccc2)[nH]c2c1C(=O)CCC2 | -1 | . | . | . | .
CN(CCc1ccccc1)C(=O)c1ccc(NC(=O)Cc2ccc(NC(=O)C3CCN(C(=O)c4ccccc4)CC3)cc2)cc1 | -5 | 31* | -1 | -1 | -11
COc1cccc(NC(=O)Nc2ccc3c(c2)C(=O)N(C)[C@@H]2CC[C@H](CC(=O)NCCc4ccccc4)O[C@H]2CO3)c1 | . | 6 | -16 | -3 | 0
COC(=O)Cc1nnn2c1[C@@H](C)[C@@H](c1ccccc1Br)O[C@@H](C)C2 | -4 | -13 | 7 | . | -12
COc1ccc(C(=O)NCc2cc(C(C)C)no2)cc1OC1CCN(C(C)C)CC1 | -6 | -1 | 1 | -7 | 2
C[C@H](CO)N1C[C@H](C)[C@@H](CN(C)Cc2ccc(C(F)(F)F)cc2)Oc2c(NS(=O)(=O)c3ccccc3)cccc2C1=O | . | 4 | 9 | -3 | -10
Cc1cc(S(=O)(=O)Nc2ccc(C(=O)NCC3(N4CCCCC4)CCCCC3)cc2)ccc1F | -6 | 0 | -3 | 21* | 8
CN(C)CCN(C)Cc1ccccc1Sc1cccc2ccccc12 | -4 | 36* | 2 | -5 | 4
O=C(Nc1cccc(F)c1)N1CC(=O)N2[C@H](C1)[C@@H](c1ccc(C#CCC3CCCC3)cc1)[C@@H]2CO | . | -5 | 5 | -2 | -2
O=C(C[C@H]1CC[C@@H](NS(=O)(=O)c2cccc(F)c2)[C@@H](CO)O1)N1CCCCC1 | . | 0 | 0 | -6 | 14
CCOC(=O)N1CCN(S(=O)(=O)c2ccc(C(=O)N(CCCN(C)C)c3nc4c(C)c(C)ccc4s3)cc2)CC1 | -7 | 26* | -2 | 0 | 15
C[C@H]1CN([C@@H](C)CO)S(=O)(=O)c2ccc(Br)cc2O[C@H]1CN(C)C(=O)CN(C)C | -9 | -2 | -4 | -1 | 38*!
C[C@H]1CCCCO[C@H](CN(C)C(=O)CCCN(C)C)[C@@H](C)CN([C@@H](C)CO)C(=O)c2cc(NS(=O)(=O)c3ccc(F)cc3)ccc2O1 | . | -1 | 13 | -2 | 56*
C[C@H]1CN([C@@H](C)CO)C(=O)Cc2cc(NC(=O)CCC(F)(F)F)ccc2O[C@@H]1CN(C)C | . | -5 | 108* | 4 | 0
COc1ccc(/C=N/Nc2cc(OC)ncn2)cc1 | -3 | 3 | 1 | 5 | 1
COCC(=O)Nc1ccc2c(c1)OC[C@H](C)N(CC1CCCCC1)C[C@H](C)[C@@H](OC)CN(C)C2=O | . | 4 | -4 | -1 | 7
C[C@@H]1CN([C@@H](C)CO)C(=O)Cc2cc(NC(=O)CCCCCC(=O)Nc3ccccc3N)ccc2O[C@@H]1CN(C)Cc1ccc2c(c1)OCO2 | . | 2 | -2 | 6 | 60*
CO[C@H]1CN(C)C(=O)c2cc(NC(=O)c3ccc(Oc4ccccc4)cc3)ccc2OC[C@@H](C)NC[C@H]1C | . | 9 | 2 | 5 | 26*
COc1ccc(S(=O)(=O)N(C)C[C@H]2Oc3c(NC(=O)c4ccncc4)cccc3C(=O)N([C@H](C)CO)C[C@@H]2C)cc1 | -4 | -1 | -5 | 0 | 25*!
CCOc1cc(/C=N/Nc2ccc(S(=O)(=O)Nc3ccccc3C(=O)O)cc2[N+](=O)[O-])cc(Cl)c1O | -4 | -2 | -13 | . | -11
C[C@@H]1CN([C@H](C)CO)S(=O)(=O)c2ccc(C#CC(C)(C)O)cc2O[C@H]1CN(C)Cc1ccccc1 | . | 2 | -7 | 2 | -5
Cc1ccccc1Nc1c(-c2ccccn2)nc2ccccn12 | -4 | 42* | 0 | -2 | -9
SMILES | CaV13 FRET inh | AF4-AF9 inh | S100A4 inh HTS | SIRT5 block | DENV2 CPE
C[C@H]1CN([C@@H](C)CO)S(=O)(=O)c2ccc(C#Cc3ccc(F)cc3)cc2O[C@@H]1CN(C)S(C)(=O)=O | . | 1 | -25 | 13* | -1
CN1C(=O)c2cc(NC(=O)Cc3cccs3)ccc2OC[C@H]2O[C@H](CC(=O)N[C@H]3CCN(Cc4ccccc4)C3)CC[C@@H]21 | . | 4 | 96* | 4 | -1
O=C(Nc1ccc(F)cc1)N1C[C@H]2[C@@H](c3ccccc31)[C@@H](CO)N2Cc1ccccc1 | . | 0 | 39 | -3 | 12
COc1cccc(-c2ccc([C@H]3[C@H](CO)N4C(=O)CN(C(=O)C5CC5)C[C@@H]34)cc2)c1 | . | 0 | -7 | 1 | 29*
C=CCOc1c(Cl)cc(Cl)cc1S(=O)(=O)NCCO | -9 | . | -6 | . | 77*
CC(C)C#Cc1ccc([C@@H]2[C@@H](C#N)N(C(=O)C3CCC3)[C@@H]2CO)cc1 | . | -1 | -7 | 0 | -10
CO[C@@H]1CN(C)C(=O)c2ccc(NC(C)=O)cc2OC[C@@H](C)N(C(=O)CN2CCOCC2)C[C@@H]1C | . | 0 | 14 | -1 | 28*
C[C@H](CO)N1C[C@H](C)[C@H](CN(C)C)OCCCC[C@H](C)Oc2ccc(NC(=O)CCC(F)(F)F)cc2C1=O | . | -2 | 0 | -3 | -1
Cc1ccc(S(=O)(=O)N[C@H]2CC[C@H](CC(=O)N3CCN(c4ccccc4)CC3)O[C@H]2CO)cc1 | . | -3 | -10 | -4 | 2
C[C@@H]1CN([C@H](C)CO)C(=O)c2cc(NC(=O)Cc3cn(C)c4ccccc34)ccc2O[C@@H]1CN(C)Cc1ccc(Cl)c(Cl)c1 | . | 2 | -5 | -3 | 2
COc1cc2cc(CCCOC(=O)CCCC(=O)O)oc(=O)c2cc1OC | -3 | 1 | 3 | . | 38*
COc1ccc(OC)c(S(=O)(=O)N2CCN(c3c(C)cccc3C)CC2)c1 | -3 | 5 | -2 | -1 | 27*
Cc1cccc(-c2ccc([C@@H]3[C@H]4CN(C(=O)c5cccnc5)CC(=O)N4[C@H]3CO)cc2)c1 | . | 3 | 8 | -3 | 1
CCC(=O)Nc1ccc2c(c1)OC[C@H](C)N(Cc1ccccn1)C[C@@H](C)[C@H](OC)CN(C)C2=O | . | ? | -10 | -1 | 32*
CC(C)Nc1cc(C(C)(C)C)nc2c(-c3ccccc3)cnn12 | -2 | -5 | -2 | -8 | 46*

Source: PubChem
